Reference: ChEMBL document CHEMBL4732226, “Discovery of a potent G-protein-coupled receptor 119 agonist for the treatment of type 2 diabetes” (Bioorg Med Chem, 2021)
Calls of active or inactive are those of the source. The calls are words filed in the database; no cut-off is given here.

Assays:
Rattus norvegicus = assay: Antidiabetic activity in Sprague-Dawley rat assessed as reduction in HFD-induced body weigh gain at 25 to 50 mg/kg/day, po for 28 days; type: functional, organism-based; conditions: dose 25-50 mg/kg/day, time 28.0 day
In short: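 Male SD rats were fed high-fat diet for 12 weeks, with a normal-chow group alongside, then split into 4 treatment groups. Oral dosing at 25 or 50 mg/kg/day for 28 days in PG450/Tween 80/0.1% Na-CMC (5:5:90). Body weight recorded daily.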

[1] = Toxicity in male Wistar rat assessed as ratio of thymus to body weight at 100 mg/kg, po after 28 days (reference value: 0.148 +/- 0.023); type: organism-based; conditions: in vivo, 672 h, time 28 day
[2] = Toxicity in female Wistar rat assessed as ratio of adrenals to body weight at 400 mg/kg, po after 28 days (reference value: 0.045 +/- 0.007); type: organism-based; conditions: in vivo, 672 h, time 28 day
Mus musculus [3] = assay: Antidiabetic activity in po dosed db/db mouse assessed as reduction in blood glucose level administered up to 14 days pretreated for 30 mins followed by glucose-stimulation and measured up to 120 mins by OGTT method relative to control; type: functional, organism-based; conditions: dose 1-50 mg/kg, time day <=14
In short: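 Male db/db mice dosed orally once daily for 14 days at 1 to 50 mg/kg. Oral glucose 2 g/kg given 30 min after dosing, then blood glucose followed for 0–120 min. Glucose AUC determined on day 1 and day 14; mean ± s.e.m.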

[4] = AUC(0 to infinity) in Sprague-Dawley rat at 25 mg/kg, po up to 24 hrs; type: ADME, organism-based; design: route oral, dose 25 mg/kg, time <=24; conditions: in vivo
In short: (§1)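 Male SD rats fasted overnight, water ad libitum, fed 4 h after dosing. Single oral gavage of 25 mg/kg as a homogeneous suspension in 0.5% Tween 80 in 0.5% Na-CMC. Blood drawn into Na-heparin tubes at 0.25, 0.5, 1, 2, 4, 6, 8 and 24 h; plasma stored at -70°C. Parameters by non-compartmental analysis, with C0 taken as zero and BLQ samples set to zero.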

[5] = Toxicity in female Wistar rat assessed as albumin level at 100 mg/kg, po after 28 days (reference value: 3.57 +/- 0.14 g.dl); type: organism-based; conditions: in vivo, 672 h, time 28 day
[6] = Toxicity in female Wistar rat assessed as ratio of uterus to body weight at 100 mg/kg, po after 28 days (reference value: 0.335 +/- 0.108); type: organism-based; conditions: in vivo, 672 h, time 28 day
[7] = Toxicity in male Wistar rat assessed as creatinine level at 200 mg/kg, po after 28 days (reference value: 0.61 +/- 0.04 mg/dl); type: organism-based; conditions: in vivo, 672 h, time 28 day
[8] = Toxicity in female Wistar rat assessed as ALT level at 400 mg/kg, po after 28 days (reference value: 21.28 +/- 2.31 U/L); type: organism-based; conditions: in vivo, 672 h, time 28 day
[9] = Toxicity in female po dosed Wistar rat after 28 days; type: organism-based; conditions: in vivo, time 28 day
In short: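 Repeated-dose oral gavage study in Wistar rats, 10 per sex per group, at 100, 200 and 400 mg/kg once daily for 28 days. Clinical signs, mortality, neurobehaviour, food intake, body weight and ophthalmic examination were monitored, followed by blood biochemistry, organ weights and histopathology on day 29.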

[10] = Half life in Beagle dog at 10 mg/kg, po up to 24 hrs; type: ADME, organism-based, Canis lupus familiaris; conditions: in vivo
In short: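 Single oral dose at 10 mg/kg given to male Wistar rats and to Beagle dogs; bioavailability also determined in both species.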

[11] = Toxicity in female Wistar rat assessed as ratio of brain to body weight at 100 mg/kg, po after 28 days (reference value: 1.1 +/- 0.078); type: organism-based; conditions: in vivo, 672 h, time 28 day
[12] = Toxicity in female Wistar rat assessed as ratio of kidney to body weight at 200 mg/kg, po after 28 days (reference value: 0.801 +/- 0.071); type: organism-based; conditions: in vivo, 672 h, time 28 day
[13] = Toxicity in female Wistar rat assessed as ratio of ovaries to body weight at 200 mg/kg, po after 28 days (reference value: 0.091 +/- 0.009); type: organism-based; conditions: in vivo, 672 h, time 28 day
[14] = Toxicity in male Wistar rat assessed as ratio of liver to body weight at 100 mg/kg, po after 28 days (reference value: 3.142 +/- 0.231); type: organism-based; conditions: in vivo, 672 h, time 28 day
[15] = molecular target: T1, Glucose-dependent insulinotropic receptor (Homo sapiens) (UniProt Q8TDV5); assay: Agonist activity at human GPR119 stably transfected in CHO-K1 cells assessed as increase in cAMP stimulation after 1 hr by enzyme immunoassay relative to AR231453; type: functional, cell-based; conditions: filed as agonist
T1 sequence (whole entry): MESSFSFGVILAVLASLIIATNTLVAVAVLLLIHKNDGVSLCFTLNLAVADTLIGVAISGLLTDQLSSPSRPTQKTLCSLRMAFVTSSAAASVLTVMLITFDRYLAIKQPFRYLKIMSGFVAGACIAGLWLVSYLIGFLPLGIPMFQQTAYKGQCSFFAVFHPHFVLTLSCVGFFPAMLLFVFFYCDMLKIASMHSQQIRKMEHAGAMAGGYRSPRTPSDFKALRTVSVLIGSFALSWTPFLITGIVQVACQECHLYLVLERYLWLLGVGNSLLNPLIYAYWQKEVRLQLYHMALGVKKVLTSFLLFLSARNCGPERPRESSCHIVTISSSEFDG

[16] = Toxicity in male Wistar rat assessed as albumin level at 100 mg/kg, po after 28 days (reference value: 3.56 +/- 0.08 g.dl); type: organism-based; conditions: in vivo, 672 h, time 28 day
[17] = Toxicity in male Wistar rat assessed as ratio of adrenals to body weight at 100 mg/kg, po after 28 days (reference value: 0.020 +/- 0.003); type: organism-based; conditions: in vivo, 672 h, time 28 day
[18] = Toxicity in male Wistar rat assessed as ratio of heart to body weight at 200 mg/kg, po after 28 days (reference value: 0.333 +/- 0.036); type: organism-based; conditions: in vivo, 672 h, time 28 day
[19] = Toxicity in male Wistar rat assessed as glucose level at 400 mg/kg, po after 28 days (reference value: 89.02 +/- 13.41 mg/dl); type: organism-based; conditions: in vivo, 672 h, time 28 day
Mus musculus [20] = assay: Antidiabetic activity in db/db mouse assessed as reduction in blood glucose level at 50 mg/kg, po pretreated for 30 mins followed by glucose-stimulation and measured up to 120 mins by OGTT method relative to control; type: functional; design: scale not given: the % may be the effect or the level left; conditions: 0.5 h
In short: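 db/db mice aged 5–7 weeks were fasted and grouped by fasting serum glucose. Single oral dose of 50 mg/kg; 30 min later basal bleed and oral glucose 2 g/kg. Serum glucose taken at 30, 60 and 120 min. AUC glucose excursion computed against a no-glucose water group and expressed as % reduction vs vehicle; mean ± s.e.m.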

[21] = Tmax in Sprague-Dawley rat at 25 mg/kg, po up to 24 hrs; type: ADME, organism-based; conditions: in vivo; in short: as §1
[22] = Toxicity in male Wistar rat assessed as creatinine level at 400 mg/kg, po after 28 days (reference value: 0.61 +/- 0.04 mg/dl); type: organism-based; conditions: in vivo, 672 h, time 28 day
[23] = Toxicity in male Wistar rat assessed as ratio of adrenals to body weight at 400 mg/kg, po after 28 days (reference value: 0.020 +/- 0.003); type: organism-based; conditions: in vivo, 672 h, time 28 day
[24] = Toxicity in female Wistar rat assessed as ratio of liver to body weight at 200 mg/kg, po after 28 days (reference value: 3.219 +/- 0.221); type: organism-based; conditions: in vivo, 672 h, time 28 day
[25] = Elimination rate constant in Sprague-Dawley rat at 25 mg/kg, po up to 24 hrs; type: ADME, organism-based; conditions: in vivo; in short: as §1

Cc1c(Oc2cccc(/C=C3\SC(=O)NC3=O)c2)ncnc1OC1CCN(C(=O)OC(C)(C)C)CC1
Activity (Rattus norvegicus): inactive
Ratio [1]: 0.167
Ratio [2]: 0.042
Activity (Mus musculus [3]): Dose-dependent effect
AUC(0-inf) [4]: 19700 ng·h/mL
Activity [5]: 3.59 g/dL
Ratio [6]: 0.345
Activity [7]: 0.57 mg/dL
Activity [8]: 23.3 U/L
NOAEL at 672 h [9]: > 400 mg/kg
half-life [10]: 19.3 h
Ratio [11]: 1.103
Ratio [12]: 0.84
Ratio [13]: 0.089
Ratio [14]: 3.237
Emax [15]: 160%
Activity [16]: 3.47 g/dL
Ratio [17]: 0.023
Ratio [18]: 0.363
Activity [19]: 82.17 mg/dL
Activity (Mus musculus [20]): 69.1%
Tmax [21]: 1.75 h
Activity [22]: 0.57 mg/dL
Ratio [23]: 0.023
Ratio [24]: 3.285
k el at 24 h [25]: 9.17e-05 s⁻¹
